Laboratory results as given in ChEMBL document CHEMBL1131013, “Synthesis and evaluation of analogues of the partial agonist 6-(propyloxy)-4-(methoxymethyl)-beta-carboline-3-carboxylic acid ethyl ester (6-PBC) and the full agonist 6-(benzyloxy)-4-(methoxymethyl)-beta-carboline-3-carboxylic acid ethyl ester (Zk 93423) at wild type and recombinant GABAA receptors” (J Med Chem, 1998).

Columns and labels:
[1] = biological target: GABA-A receptor; alpha-6/beta-3/gamma-2 (Homo sapiens, UniProt P18507+P28472+Q16445); assay: Binding affinity measured using LtK- cell membranes expressing Gamma-aminobutyric acid A receptor alpha-6-beta-3-gamma-2
How it was run: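 Ltk- cells expressing human α6β3γ2, scraped into PBS and resuspended in 10 mM KH2PO4/100 mM KCl pH 7.4. 1 h at 4 °C to equilibrium, filtration, scintillation counting.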

[2] = biological target: T1, GABA-A receptor; alpha-1/beta-3/gamma-2 (Homo sapiens, UniProt P14867+P18507+P28472); assay: Binding affinity measured using LtK- cell membranes expressing GABA alpha-1-beta-3-gamma-2 receptor
T1 sequence (P14867 whole entry): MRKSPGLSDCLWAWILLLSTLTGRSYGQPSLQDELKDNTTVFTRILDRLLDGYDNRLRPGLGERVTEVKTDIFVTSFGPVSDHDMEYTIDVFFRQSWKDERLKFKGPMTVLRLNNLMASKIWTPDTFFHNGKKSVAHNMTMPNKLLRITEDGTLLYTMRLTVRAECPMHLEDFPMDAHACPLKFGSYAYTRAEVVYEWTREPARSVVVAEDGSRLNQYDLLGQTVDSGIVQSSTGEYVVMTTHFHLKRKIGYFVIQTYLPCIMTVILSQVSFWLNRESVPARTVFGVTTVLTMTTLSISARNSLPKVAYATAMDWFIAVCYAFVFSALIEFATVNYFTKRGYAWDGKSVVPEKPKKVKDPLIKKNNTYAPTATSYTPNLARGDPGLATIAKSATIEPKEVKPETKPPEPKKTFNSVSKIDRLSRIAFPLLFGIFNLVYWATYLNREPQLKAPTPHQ
T1 sequence (P18507 whole entry): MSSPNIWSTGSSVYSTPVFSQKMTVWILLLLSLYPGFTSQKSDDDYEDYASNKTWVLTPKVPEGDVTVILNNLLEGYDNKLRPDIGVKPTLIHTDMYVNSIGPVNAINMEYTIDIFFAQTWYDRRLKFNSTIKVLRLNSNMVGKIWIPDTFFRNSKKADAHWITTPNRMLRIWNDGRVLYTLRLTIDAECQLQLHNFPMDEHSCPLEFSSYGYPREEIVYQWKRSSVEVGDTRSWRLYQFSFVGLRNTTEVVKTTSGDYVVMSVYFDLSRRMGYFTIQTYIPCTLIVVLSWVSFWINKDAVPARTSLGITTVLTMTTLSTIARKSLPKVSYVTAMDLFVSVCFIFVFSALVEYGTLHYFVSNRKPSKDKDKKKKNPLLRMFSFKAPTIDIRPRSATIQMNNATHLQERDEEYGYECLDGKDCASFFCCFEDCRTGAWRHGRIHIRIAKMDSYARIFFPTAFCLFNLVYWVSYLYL
T1 sequence (P28472 whole entry): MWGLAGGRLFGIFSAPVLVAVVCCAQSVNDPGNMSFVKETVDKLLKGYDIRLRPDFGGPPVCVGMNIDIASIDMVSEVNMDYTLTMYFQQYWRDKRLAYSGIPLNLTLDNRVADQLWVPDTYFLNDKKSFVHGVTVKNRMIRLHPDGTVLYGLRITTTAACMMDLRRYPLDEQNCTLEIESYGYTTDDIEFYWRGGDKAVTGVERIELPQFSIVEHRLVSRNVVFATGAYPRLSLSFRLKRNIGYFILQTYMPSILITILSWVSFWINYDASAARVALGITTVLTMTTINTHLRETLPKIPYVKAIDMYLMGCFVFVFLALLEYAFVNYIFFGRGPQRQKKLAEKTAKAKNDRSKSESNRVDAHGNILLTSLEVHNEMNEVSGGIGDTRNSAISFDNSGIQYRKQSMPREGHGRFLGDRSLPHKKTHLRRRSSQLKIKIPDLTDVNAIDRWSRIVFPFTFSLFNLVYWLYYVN

[3] = biological target: GABA-A receptor; anion channel; assay: Displacement of [3H]flunitrazepam from GABA-A Benzodiazepine receptor of rat brain cortical membranes; type: cell membranes, Membrane
How it was run: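 Rat cerebral cortex homogenized in 50 mM Tris-citrate, pH 7.4, and washed by centrifugation (20000g). […] Nonspecific binding with 10 μM Ro15-1788. Ended by vacuum filtration. IC50 estimated from at least six inhibitor concentrations; mean ± SEM of at least three determinations.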

[4] = biological target: T2, GABA-A receptor; alpha-2/beta-3/gamma-2 (Homo sapiens, UniProt P18507+P28472+P47869); assay: Binding affinity measured using LtK- cell membranes expressing GABA alpha-2-beta-3-gamma-2 receptor
T2 sequence (P18507 whole entry): T1 sequence (P18507 whole entry)
T2 sequence (P28472 whole entry): T1 sequence (P28472 whole entry)
T2 sequence (P47869 whole entry): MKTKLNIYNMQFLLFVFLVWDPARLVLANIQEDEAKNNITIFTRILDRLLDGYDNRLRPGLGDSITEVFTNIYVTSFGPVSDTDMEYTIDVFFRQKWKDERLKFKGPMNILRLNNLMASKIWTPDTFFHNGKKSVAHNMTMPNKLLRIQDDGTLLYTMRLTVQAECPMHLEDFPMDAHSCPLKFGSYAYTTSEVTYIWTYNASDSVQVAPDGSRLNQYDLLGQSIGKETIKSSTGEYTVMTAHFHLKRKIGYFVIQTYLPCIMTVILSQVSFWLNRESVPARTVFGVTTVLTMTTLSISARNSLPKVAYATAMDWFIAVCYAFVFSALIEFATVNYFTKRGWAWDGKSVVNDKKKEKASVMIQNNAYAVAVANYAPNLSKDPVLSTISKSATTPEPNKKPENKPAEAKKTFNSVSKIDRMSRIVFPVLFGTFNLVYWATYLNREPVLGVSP

[5] = biological target: T3, GABA-A receptor; alpha-5/beta-3/gamma-2 (Homo sapiens, UniProt P18507+P28472+P31644); assay: Binding affinity measured using LtK- cell membranes expressing Gamma-aminobutyric acid A receptor alpha-5-beta-3-gamma-2
T3 sequence (P18507 whole entry): T1 sequence (P18507 whole entry)
T3 sequence (P28472 whole entry): T1 sequence (P28472 whole entry)
T3 sequence (P31644 whole entry): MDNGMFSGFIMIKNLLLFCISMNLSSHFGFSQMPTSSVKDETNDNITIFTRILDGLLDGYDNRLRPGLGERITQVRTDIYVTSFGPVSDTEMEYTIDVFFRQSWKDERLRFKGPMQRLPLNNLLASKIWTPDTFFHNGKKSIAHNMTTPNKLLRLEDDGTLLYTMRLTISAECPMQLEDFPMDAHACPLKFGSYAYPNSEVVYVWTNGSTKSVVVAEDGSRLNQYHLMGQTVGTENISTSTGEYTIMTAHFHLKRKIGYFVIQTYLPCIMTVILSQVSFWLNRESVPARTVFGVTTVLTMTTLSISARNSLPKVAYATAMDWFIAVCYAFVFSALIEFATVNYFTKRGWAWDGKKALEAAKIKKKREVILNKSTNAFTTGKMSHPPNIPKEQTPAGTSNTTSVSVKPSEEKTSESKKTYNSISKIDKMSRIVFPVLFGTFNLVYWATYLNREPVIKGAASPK

[6] = biological target: T4, GABA-A receptor; alpha-3/beta-3/gamma-2 (Homo sapiens, UniProt P18507+P28472+P34903); assay: Binding affinity measured using LtK- cell membranes expressing GABA alpha-3-beta-3-gamma-2 receptor
T4 sequence (P18507 whole entry): T1 sequence (P18507 whole entry)
T4 sequence (P28472 whole entry): T1 sequence (P28472 whole entry)
T4 sequence (P34903 whole entry): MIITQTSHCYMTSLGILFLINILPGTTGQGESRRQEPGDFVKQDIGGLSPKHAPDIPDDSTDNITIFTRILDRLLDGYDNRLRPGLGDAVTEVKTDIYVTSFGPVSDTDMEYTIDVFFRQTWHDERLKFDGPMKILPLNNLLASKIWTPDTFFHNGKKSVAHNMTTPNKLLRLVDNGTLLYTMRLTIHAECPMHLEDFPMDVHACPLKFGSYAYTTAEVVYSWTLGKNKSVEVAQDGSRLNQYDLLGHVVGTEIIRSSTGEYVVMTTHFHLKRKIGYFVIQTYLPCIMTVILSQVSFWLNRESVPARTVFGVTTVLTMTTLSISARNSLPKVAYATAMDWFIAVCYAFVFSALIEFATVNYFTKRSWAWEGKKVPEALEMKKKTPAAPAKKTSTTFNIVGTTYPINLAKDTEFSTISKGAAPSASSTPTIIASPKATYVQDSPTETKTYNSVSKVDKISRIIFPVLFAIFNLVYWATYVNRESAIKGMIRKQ

[7] = biological target: T2, GABA-A receptor; alpha-2/beta-3/gamma-2; assay: Binding affinity for GABA-A alpha-2-beta-3-gamma-2 receptor expressed in L(tk-) cells; type: cell-based
How it was run: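 Competition binding on Ltk- cells expressing human α2β3γ2 GABAA receptors. Cells were scraped into PBS, centrifuged at 3000g and resuspended in phosphate buffer (10 mM KH2PO4, 100 mM KCl, pH 7.4 at 4 °C). Radioligand was [3H]Ro15-1788 at 1–2 nM, with test compound at 10^-9–10^-5 M. Nonspecific binding was defined by 10^-5 M diazepam. Incubation ran 1 h at 4 °C to equilibrium, followed by filtration and scintillation counting.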

[8] = biological target: T3, GABA-A receptor; alpha-5/beta-3/gamma-2; assay: Binding affinity for GABA-A alpha-5-beta-3-gamma-2 receptor expressed in L (tk-) cells; type: cell-based
How it was run: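 Competition binding against [3H]Ro15-1788 (1-2 nM final) on human GABAA receptors expressed in Ltk- cells, scraped into PBS and resuspended in 10 mM KH2PO4/100 mM KCl pH 7.4. Incubated to equilibrium 1 h at 4 °C, filtered, scintillation counted.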

Chain of GABA-A receptor; alpha-6/beta-3/gamma-2 (Q16445 whole entry, one chain of several): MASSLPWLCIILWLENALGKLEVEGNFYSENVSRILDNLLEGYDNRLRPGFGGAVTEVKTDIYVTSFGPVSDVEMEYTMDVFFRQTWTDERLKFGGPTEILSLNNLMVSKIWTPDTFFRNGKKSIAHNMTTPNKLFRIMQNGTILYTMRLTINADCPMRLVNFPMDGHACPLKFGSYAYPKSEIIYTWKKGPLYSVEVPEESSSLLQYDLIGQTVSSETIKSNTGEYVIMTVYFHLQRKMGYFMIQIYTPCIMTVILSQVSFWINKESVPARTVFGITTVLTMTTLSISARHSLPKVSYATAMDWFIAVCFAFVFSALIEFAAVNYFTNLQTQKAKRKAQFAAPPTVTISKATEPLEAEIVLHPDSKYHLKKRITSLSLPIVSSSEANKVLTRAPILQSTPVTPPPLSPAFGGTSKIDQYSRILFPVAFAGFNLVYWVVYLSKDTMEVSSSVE

SMILES: CCCOc1ccc2[nH]c3cnc(N)c(COC)c3c2c1
- Ki [1]: > 3 µM
- Ki [2]: 0.045 µM
- IC50 [3]: 0.697 µM
- Ki [4]: 0.54 µM
- Ki [5]: 0.38 µM
- Ki [6]: 0.7 µM

SMILES: CCCCCCCCOc1ccc2c(c1)c1c(COC)c(C(=O)OCC)ncc1n2C
- Ki [1]: > 3 µM
- Ki [2]: > 3 µM
- IC50 [3]: > 1 µM
- Ki [4]: > 3 µM
- Ki [5]: > 3 µM
- Ki [6]: > 3 µM

SMILES: CCCCCCCCOc1ccc2[nH]c3cnc(C(=O)OCC)c(COC)c3c2c1
- Ki [1]: > 3 µM
- Ki [2]: > 1 µM
- IC50 [3]: 0.33 µM
- Ki [4]: > 3 µM
- Ki [5]: > 3 µM
- Ki [6]: > 3 µM

SMILES: CCOC(=O)c1[nH]cc2nc3ccc(OC)cc3c-2c1COC
- Ki [1]: > 10 µM
- Ki [2]: 0.00014 µM
- IC50 [3]: 0.001 µM
- Ki [4]: 0.00119 µM
- Ki [5]: 0.004 µM
- Ki [6]: 0.00172 µM

SMILES: CCCOc1ccc2[nH]c3cnc(C(=O)OCC)c(COC)c3c2c1
- Ki [1]: 1.34 µM
- Ki [2]: 0.00049 µM
- IC50 [3]: 0.0081 µM
- Ki [4]: 0.00121 µM
- Ki [5]: 0.0024 µM
- Ki [6]: 0.0022 µM

SMILES: CCOc1cc2c(cn1)[nH]c1ccccc12
- Ki [1]: > 1 µM
- Ki [2]: 0.00643 µM
- Ki [5]: 0.868 µM
- Ki [7]: 0.0251 µM

SMILES: CCCCCCCCOc1ccc2[nH]c3cnc(C(=O)OCC)c(CC)c3c2c1
- Ki [1]: > 30 µM
- IC50 [3]: > 1 µM
- Ki [4]: 29.7 µM
- Ki [6]: 35 µM
- Ki [8]: 12.7 µM

SMILES: CCOC(=O)c1[nH]cc2nc3ccc(OCc4cccc5ccccc45)cc3c-2c1CC
- Ki [1]: > 10 µM
- Ki [2]: 0.183 µM
- IC50 [3]: 0.0139 µM
- Ki [4]: 0.291 µM
- Ki [5]: 0.27 µM
- Ki [6]: 0.3 µM
